In paper PMC7452071 (Acta Pharmaceutica Sinica. B, 2019):

Key:
[1] = molecular target: human recombinant HDAC1 enzyme (Homo sapiens, UniProt Q13547); assay: HDACs activity assay, HDAC1; type: biochemical; settings: read-out: IC50 HDAC1; Table 3, Table S1 and text
HCT116 (colon cancer) = assay: In vitro cell viability assay; type: cell-based; settings: Homo sapiens, HCT-116, 48 h, read-out: IC50 HCT116
MCF-7 (breast cancer) = assay: In vitro cell viability assay; type: cell-based; settings: Homo sapiens, MCF7, 48 h, read-out: IC50 MCF-7
A549 (lung cancer) = assay: In vitro cell viability assay; type: cell-based; settings: Homo sapiens, A549, 48 h, read-out: IC50 A549
TOP2α = TOP2α (Homo sapiens, UniProt P11388); assay: TOP2-mediated pBR322 DNA relaxation assay; type: biochemical
HUVEC = assay: Cytotoxicity against human normal cell line HUVEC; type: cell-based; settings: read-out: IC50 HUVEC
[2] = tested on: hematological cell lines (HL60, K562 and HEL); assay: Antiproliferative activity, hematological cell lines together; type: cell-based; settings: read-out: IC50 range toward hematological cell lines
[3] = In vitro metabolic stability in mice liver microsomes; type: in vitro ADME
HDAC2 = HDAC2 (Homo sapiens, UniProt Q92769); assay: HDACs activity assay, HDAC2; type: biochemical
Summary of the method: (§1)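 Enzyme reactions run 30 min at 37 °C in 25 mmol/L Tris pH 8.0, 137 mmol/L NaCl, 2.7 mmol/L KCl, 1 mmol/L MgCl2, 0.1 mg/mL BSA with the HDAC isoform and its substrate. Test compound diluted in 10% DMSO, final DMSO 1%. Fluorescent product read at excitation 350–360, emission 450–460. IC50 from normalized nonlinear dose-response fit. At least three independent runs; mean ± SD (n = 3).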

HDAC3 = HDAC3 (Homo sapiens, UniProt O15379); assay: HDACs activity assay, HDAC3; type: biochemical
Summary of the method: as §1

HDAC4 = HDAC4 (Homo sapiens, UniProt P56524); assay: HDACs activity assay, HDAC4; type: biochemical
Summary of the method: as §1

HDAC6 = HDAC6 (Homo sapiens, UniProt Q9UBN7); assay: HDACs activity assay, HDAC6; type: biochemical
Summary of the method: as §1

HDAC8 = HDAC8 (Homo sapiens, UniProt Q9BY41); assay: HDACs activity assay, HDAC8; type: biochemical
Summary of the method: as §1

HDAC10 = HDAC10 (Homo sapiens, UniProt Q969S8); assay: HDACs activity assay, HDAC10; type: biochemical
Summary of the method: as §1

HDAC11 = HDAC11 (Homo sapiens, UniProt Q96DB2); assay: HDACs activity assay, HDAC11; type: biochemical
Summary of the method: as §1

[4] = tested on: Acetyl-H3 and Acetyl-H4 in HCT116 cells; assay: Western blot for acetylated histones H3 and H4; type: cell-based, human; settings: 0.5 and 5 μmol/L, 24 h
Summary of the method: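 HCT116 cells (35 × 10^4/well) were exposed 24 h to test compound or DMSO vehicle, washed with cold PBS and lysed 30 min on ice in RIPA with protease/phosphatase inhibitors. BCA-quantified protein (30 μg) was run on SDS-PAGE and transferred to PVDF. Membranes were blocked 2 h in 5% BSA, probed overnight at 4 °C with anti-histone H3 and H4 antibodies, then secondary 1.5 h. Infrared imaging.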

γH2AX in HCT116 cells = assay: Western blot for γH2AX; type: cell-based, human; settings: 0.5 and 5 μmol/L, 24 h
Summary of the method: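 HCT116 seeded at 35 × 10^4 cells/well, treated 24 h with test compound or vehicle. Cells washed in cold PBS, lysed 30 min on ice in RIPA with protease and phosphatase inhibitors, protein quantified by BCA. 30 μg resolved by SDS-PAGE, transferred to PVDF, blocked 2 h in 5% BSA, primary antibody overnight at 4 °C, secondary 1.5 h, infrared imaging.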

HCT116 cells [5] = assay: Flow cytometry assay of cell apoptosis; type: cell-based, human; settings: 48 h
HCT116 cells [6] = assay: Flow cytometry analysis of cell cycle; type: cell-based, human; settings: 48 h
[7] = Pharmacokinetic study in SD rats; type: in vivo; settings: male, Sprague-Dawley, rat, plasma, 20 mg/kg
HCT116 xenograft = assay: In vivo tumor growth inhibition assay against HCT116 xenograft; settings: bid
[8] = female, ICR, mouse, liver microsomes, pH 7.4

Sequence of TOP2α (P11388 whole entry): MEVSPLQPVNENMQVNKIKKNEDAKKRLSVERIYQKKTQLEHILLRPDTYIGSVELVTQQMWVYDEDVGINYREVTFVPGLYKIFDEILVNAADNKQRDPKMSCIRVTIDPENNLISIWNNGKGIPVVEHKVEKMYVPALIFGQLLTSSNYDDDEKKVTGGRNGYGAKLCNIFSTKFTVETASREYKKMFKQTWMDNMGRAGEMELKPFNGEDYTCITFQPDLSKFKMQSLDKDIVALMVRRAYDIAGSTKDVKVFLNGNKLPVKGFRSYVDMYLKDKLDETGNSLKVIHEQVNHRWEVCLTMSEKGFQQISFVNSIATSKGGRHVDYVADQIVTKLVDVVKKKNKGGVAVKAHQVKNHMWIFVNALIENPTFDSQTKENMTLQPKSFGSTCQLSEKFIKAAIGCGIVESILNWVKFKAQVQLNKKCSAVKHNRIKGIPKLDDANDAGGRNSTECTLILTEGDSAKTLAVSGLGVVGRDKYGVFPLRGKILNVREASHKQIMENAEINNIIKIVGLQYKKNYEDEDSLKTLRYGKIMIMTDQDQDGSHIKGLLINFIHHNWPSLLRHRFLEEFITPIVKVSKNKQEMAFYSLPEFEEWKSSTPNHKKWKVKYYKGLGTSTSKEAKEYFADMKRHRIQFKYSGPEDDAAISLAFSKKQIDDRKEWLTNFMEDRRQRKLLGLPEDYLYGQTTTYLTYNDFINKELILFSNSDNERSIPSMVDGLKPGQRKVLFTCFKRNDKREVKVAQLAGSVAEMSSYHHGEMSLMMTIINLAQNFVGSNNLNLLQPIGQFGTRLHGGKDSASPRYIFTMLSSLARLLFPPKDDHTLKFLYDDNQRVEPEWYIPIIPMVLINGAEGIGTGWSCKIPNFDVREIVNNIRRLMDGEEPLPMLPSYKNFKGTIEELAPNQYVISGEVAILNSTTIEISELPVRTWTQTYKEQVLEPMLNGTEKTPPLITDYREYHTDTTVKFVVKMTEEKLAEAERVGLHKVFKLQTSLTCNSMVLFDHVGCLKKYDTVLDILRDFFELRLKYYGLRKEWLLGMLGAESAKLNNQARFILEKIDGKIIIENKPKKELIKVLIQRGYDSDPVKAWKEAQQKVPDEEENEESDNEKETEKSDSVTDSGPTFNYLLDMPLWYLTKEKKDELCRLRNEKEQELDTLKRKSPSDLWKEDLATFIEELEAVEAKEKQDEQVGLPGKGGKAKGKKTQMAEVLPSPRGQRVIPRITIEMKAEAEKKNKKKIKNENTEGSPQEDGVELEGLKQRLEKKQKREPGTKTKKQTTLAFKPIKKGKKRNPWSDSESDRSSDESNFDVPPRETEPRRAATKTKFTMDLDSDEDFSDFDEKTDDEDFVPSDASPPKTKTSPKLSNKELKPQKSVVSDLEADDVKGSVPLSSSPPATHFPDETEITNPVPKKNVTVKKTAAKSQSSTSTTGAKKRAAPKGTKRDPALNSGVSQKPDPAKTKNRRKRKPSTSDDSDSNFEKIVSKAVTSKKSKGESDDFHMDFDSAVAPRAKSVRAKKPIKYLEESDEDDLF
Sequence of HDAC6 (Q9UBN7 whole entry): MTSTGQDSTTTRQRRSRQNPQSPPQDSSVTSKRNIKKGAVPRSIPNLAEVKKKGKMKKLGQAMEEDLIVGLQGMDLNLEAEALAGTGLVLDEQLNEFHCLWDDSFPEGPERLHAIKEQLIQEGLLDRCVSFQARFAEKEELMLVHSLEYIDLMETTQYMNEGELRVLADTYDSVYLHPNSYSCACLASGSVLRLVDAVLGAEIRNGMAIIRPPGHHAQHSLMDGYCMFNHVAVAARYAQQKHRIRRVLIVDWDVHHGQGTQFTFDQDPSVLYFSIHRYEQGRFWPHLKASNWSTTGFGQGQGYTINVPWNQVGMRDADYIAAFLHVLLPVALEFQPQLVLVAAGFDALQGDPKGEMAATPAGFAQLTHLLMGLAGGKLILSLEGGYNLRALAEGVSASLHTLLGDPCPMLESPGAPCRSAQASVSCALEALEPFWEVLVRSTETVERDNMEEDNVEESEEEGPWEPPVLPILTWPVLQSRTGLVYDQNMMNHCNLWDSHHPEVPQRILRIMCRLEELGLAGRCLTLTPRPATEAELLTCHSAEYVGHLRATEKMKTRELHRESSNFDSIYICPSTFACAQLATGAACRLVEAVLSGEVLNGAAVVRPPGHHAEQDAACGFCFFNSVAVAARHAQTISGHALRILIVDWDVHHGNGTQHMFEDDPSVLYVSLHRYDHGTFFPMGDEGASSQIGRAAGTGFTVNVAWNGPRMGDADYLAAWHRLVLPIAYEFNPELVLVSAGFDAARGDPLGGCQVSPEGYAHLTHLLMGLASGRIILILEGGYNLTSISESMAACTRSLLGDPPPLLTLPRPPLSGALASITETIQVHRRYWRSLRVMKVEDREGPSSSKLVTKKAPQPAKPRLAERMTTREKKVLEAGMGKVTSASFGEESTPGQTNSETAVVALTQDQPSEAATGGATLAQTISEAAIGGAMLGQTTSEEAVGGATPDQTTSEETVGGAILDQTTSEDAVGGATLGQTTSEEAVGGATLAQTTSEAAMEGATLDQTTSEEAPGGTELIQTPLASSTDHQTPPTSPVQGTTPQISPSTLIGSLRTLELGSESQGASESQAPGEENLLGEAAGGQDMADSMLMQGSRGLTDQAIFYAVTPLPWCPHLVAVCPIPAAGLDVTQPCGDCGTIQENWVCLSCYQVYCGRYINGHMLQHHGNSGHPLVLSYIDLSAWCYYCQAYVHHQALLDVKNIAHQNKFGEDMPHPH
Sequence of HDAC4 (P56524 whole entry): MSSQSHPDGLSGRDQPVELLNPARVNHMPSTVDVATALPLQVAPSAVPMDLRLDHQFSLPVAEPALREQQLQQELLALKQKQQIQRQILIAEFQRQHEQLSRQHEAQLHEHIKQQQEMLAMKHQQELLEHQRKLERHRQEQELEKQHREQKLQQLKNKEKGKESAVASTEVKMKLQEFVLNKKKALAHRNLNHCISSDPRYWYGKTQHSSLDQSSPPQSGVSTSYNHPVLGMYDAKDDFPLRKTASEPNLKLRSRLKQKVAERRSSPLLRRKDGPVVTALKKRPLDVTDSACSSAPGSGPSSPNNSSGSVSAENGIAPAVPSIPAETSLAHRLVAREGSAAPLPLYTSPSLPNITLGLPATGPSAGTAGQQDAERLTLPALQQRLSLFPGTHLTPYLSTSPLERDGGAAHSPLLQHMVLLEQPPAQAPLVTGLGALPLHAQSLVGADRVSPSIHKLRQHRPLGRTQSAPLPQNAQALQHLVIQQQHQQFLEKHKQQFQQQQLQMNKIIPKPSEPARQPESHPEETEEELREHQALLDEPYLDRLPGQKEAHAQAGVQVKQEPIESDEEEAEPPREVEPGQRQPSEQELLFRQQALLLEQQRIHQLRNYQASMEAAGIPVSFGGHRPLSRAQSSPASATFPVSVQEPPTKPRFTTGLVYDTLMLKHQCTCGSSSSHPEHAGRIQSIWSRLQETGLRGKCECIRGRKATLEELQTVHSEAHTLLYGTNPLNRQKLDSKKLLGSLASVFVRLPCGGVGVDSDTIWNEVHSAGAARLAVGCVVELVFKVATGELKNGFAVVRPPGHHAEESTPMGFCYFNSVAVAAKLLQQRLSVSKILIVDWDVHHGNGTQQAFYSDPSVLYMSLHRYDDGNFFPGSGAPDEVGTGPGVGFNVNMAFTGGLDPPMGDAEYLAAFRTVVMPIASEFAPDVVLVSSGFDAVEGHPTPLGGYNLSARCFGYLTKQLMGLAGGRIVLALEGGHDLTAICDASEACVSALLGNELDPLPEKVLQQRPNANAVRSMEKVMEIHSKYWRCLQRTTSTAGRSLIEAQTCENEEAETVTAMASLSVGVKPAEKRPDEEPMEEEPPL
Sequence of human recombinant HDAC1 enzyme (Q13547 whole entry): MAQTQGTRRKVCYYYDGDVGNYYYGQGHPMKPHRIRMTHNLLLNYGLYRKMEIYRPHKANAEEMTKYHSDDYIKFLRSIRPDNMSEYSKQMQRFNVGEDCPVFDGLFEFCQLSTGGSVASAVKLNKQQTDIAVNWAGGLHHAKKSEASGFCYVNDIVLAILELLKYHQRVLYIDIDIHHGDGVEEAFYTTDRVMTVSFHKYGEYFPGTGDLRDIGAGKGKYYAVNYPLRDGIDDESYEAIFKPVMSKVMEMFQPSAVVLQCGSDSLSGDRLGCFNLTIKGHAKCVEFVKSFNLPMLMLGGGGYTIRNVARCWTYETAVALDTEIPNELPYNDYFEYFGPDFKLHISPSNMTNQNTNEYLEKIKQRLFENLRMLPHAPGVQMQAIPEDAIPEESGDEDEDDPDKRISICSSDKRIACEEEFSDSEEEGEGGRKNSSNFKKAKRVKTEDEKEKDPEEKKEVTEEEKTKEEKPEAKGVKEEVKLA
Sequence of HDAC2 (Q92769 whole entry, canonical isoform): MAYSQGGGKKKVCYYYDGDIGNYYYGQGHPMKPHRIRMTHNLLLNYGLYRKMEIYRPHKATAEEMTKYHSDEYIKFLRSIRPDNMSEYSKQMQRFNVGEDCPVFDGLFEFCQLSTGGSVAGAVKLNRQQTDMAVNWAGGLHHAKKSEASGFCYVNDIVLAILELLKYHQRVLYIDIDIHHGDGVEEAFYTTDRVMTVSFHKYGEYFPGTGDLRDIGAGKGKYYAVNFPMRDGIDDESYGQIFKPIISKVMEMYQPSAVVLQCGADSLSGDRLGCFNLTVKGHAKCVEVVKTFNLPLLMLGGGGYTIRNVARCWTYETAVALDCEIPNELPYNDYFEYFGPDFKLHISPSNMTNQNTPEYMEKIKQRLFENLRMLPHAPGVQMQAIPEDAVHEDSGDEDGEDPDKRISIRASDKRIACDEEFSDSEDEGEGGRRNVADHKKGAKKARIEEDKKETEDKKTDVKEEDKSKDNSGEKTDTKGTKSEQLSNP

CN1c2ccccc2C(=O)N2[C@H](C(=O)Nc3ccc(C(=O)Nc4ccccc4N)cc3)Cc3c([nH]c4ccccc34)[C@@H]12 [Compound 30a, (7S,13bS)-N-(4-((2-Aminophenyl)carbamoyl)phenyl)-14-methyl-5-oxo-5,7,8,13,13b,14-hexahydroindolo[2′,3′:3,4]pyrido[2,1-b]quinazoline-7-carboxamide]
IC50 [1]: 0.16 ± 0.015 µM
IC50 (HCT116 (colon cancer)): 1.6 ± 0.15 µM
IC50 (MCF-7 (breast cancer)): 18 ± 2 µM
IC50 (A549 (lung cancer)): 7.8 ± 0.65 µM
TOP2 inhibitory activity (relaxation assay) (TOP2α; 50 μmol/L): remarkable TOP2 inhibitory activities
TOP2 inhibitory activity (relaxation assay) (TOP2α; 100 μmol/L): remarkable TOP2 inhibitory activities
IC50 (HUVEC): 48 µM
IC50 [2]: 0.56 to 1.9 µM
half-life at 1 μmol/L [3, 8]: 0.583 h
microsomal CLint at 1 μmol/L [3, 8]: 39.1 µL/min/mg
Microsomal t1/2 relative to compound 25a ([3]; mice liver microsomes): ~3 fold
IC50 (HDAC2): 10 ± 1.4 µM
IC50 (HDAC3): 27 ± 4.8 µM
IC50 (HDAC4): > 100 µM
IC50 (HDAC6): > 100 µM
IC50 (HDAC8): > 100 µM
IC50 (HDAC10): 5.5 ± 1.5 µM
IC50 (HDAC11): > 100 µM
Acetylation of histone 3 and 4 (Acetyl-H3 and Acetyl-H4) [4]: hyperacetylation effect of histone 3 and 4 (Acetyl-H3 and Acetyl-H4) in a dose-dependent manner
Expression of γH2AX (γH2AX in HCT116 cells): increased the expression of γH2AX
Percentage of apoptotic cells (HCT116 cells [5]; HCT116, 0.5 μmol/L): 27.6%
Percentage of apoptotic cells (HCT116 cells [5]; HCT116, 1 μmol/L): 37.1%
Percentage of apoptotic cells (HCT116 cells [5]; HCT116, 5 μmol/L): 88.8%
Ratio of cells at the G2/M phase (HCT116 cells [6]; HCT116, 0.5 μmol/L): 32.9%
Ratio of cells at the G2/M phase (HCT116 cells [6]; HCT116, 1 μmol/L): 36.4%
Ratio of cells at the G2/M phase (HCT116 cells [6]; HCT116, 2 μmol/L): 38.8%
AUC(0-t) ([7]; ip): 86900 ng·h/mL
half-life ([7]; ip): > 24 h
AUC(0-t) ([7]; po): 485 ng·h/mL
half-life ([7]; po): 4.03 h
Tumor growth inhibition (TGI) (HCT116 xenograft; 20 mg/kg, i.p., 14 consecutive days): 63.6%
Tumor growth inhibition (TGI) (HCT116 xenograft; 100 mg/kg, p.o., 21 days): 65.42%
Tumor growth inhibition (TGI) (HCT116 xenograft; 150 mg/kg, p.o., 21 days (dose of the combination not given)): 75.2%
Body weight during the test (HCT116 xenograft; p.o., 100 or 150 mg/kg, 21 days): no significant difference
